The values that follow come from ChEMBL document CHEMBL1143844, “Biochemical studies on the mechanism of human immunodeficiency virus type 1 reverse transcriptase resistance to 1-(beta-D-dioxolane)thymine triphosphate” (Antimicrob Agents Chemother, 2007).

Experiment [1] is described as follows: Inhibition of HIV1 reverse transcriptase 41L/69S-SG/210W/215Y mutant in presence of 5'-A12-(GACT)5-3' by heteropolymeric DNA polymerase assay.
Experiment [2] is described as follows: Inhibition of HIV1 reverse transcriptase 41L/67N/70R/210W/215Y mutant in presence of 3.2 mM ATP by prA/odT assay. More on the design: species or system Human immunodeficiency virus 1. In a few lines:
(§1)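 Buffer: 50 mM HEPES pH 7.3, 10 mM MgCl2, 0.5% Triton X-100, 0.1 mg/ml BSA. Incubation 180 min at 33°C. Product detected with AP-conjugated anti-BrdU at 405 nm. […] Ki from four inhibitor levels. At least two experiments in duplicate.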

Experiment [3] can be described thus: Inhibition of HIV1 reverse transcriptase 41L/67N/70R/210W/215Y mutant in presence of 5'-A12-(GACT)5-3' by heteropolymeric DNA polymerase assay. More on the design: species or system Human immunodeficiency virus 1. In a few lines: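 DNA polymerase assay with 5 mM ATP and 1 μM each dATP, dGTP, dCTP and BrdUTP. The 50-base DNA template carries a 5′-A12 tail with a (GTCA)5 or (GACT)5 repeat. Incubation 180 min at 33°C, NaOH dehybridization, anti-BrdU-AP detection at 405 nm. IC50 from at least two experiments in duplicate. Fold change is relative to wild-type RT on the same template.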

A short description of experiment [4]: Inhibition of HIV1 LAI reverse transcriptase 65R mutant by heteropolymeric DNA polymerase assay. More on the design: species or system Human immunodeficiency virus 1. The method, boiled down: (§2)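 Purified p66/p51 HIV-1 RT, or p66 homodimer for 65R, at 30–100 pM (about 1.5–4.5 mU/well). Plate-bound 18-mer DNA primer on a 50-base 5′-A12-(GTCA)5-3′ DNA template. dATP, dGTP, dCTP and BrdUTP at 1.0 μM each, no ATP. Buffer: HEPES 50 mM pH 7.3, 10 mM MgCl2. Incubation 180 min at 33°C, NaOH dehybridization, anti-BrdU-AP tracer, A405. IC50 from seven inhibitor concentrations, at least two experiments in duplicate.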

The nature of experiment [5]: Inhibition of HIV1 reverse transcriptase 41L/69S-SG/184V/210W/215Y mutant in presence of 5 mM ATP by heteropolymeric DNA polymerase assay. Set-up: species or system Human immunodeficiency virus 1. The method, boiled down:
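Heteropolymeric DNA polymerase assay with ATP added at 5 mM. Purified HIV-1 RT at 30–100 pM acts on a plate-bound DNA primer with a 5′-A12-(GTCA)5-3′ template. dATP, dGTP, dCTP and BrdUTP at 1.0 μM each. Incubation 180 min at 33°C. BrdUMP incorporation read via anti-BrdU-AP at 405 nm after NaOH dehybridization. IC50 from seven inhibitor concentrations, at least two experiments in duplicate.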

Experiment [6] in a line: Inhibition of HIV1 reverse transcriptase 41L/67N/70R/210W/215Y mutant in presence of 1 uM dNTP by heteropolymeric DNA polymerase assay. More on the design: species or system Human immunodeficiency virus 1. In a few lines:
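DNA polymerase assay with 5 mM ATP and purified HIV-1 RT (HXB2 background) on a plate-bound primer with a 5′-A12-(GTCA)5-3′ template. Each dNTP (dATP, dGTP, dCTP, BrdUTP) is set at either 1 μM or 20 μM. IC50 from at least two experiments in duplicate. Fold change is relative to wild-type RT at the same dNTP level.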

Experiment [7] can be described thus: Inhibition of HIV1 reverse transcriptase wild type HXB2(a) in presence of 3.2 mM ATP by prA/odT assay. Set-up: species or system Human immunodeficiency virus 1.
Experiment [8] can be described thus: Inhibition of HIV1 reverse transcriptase wild type HXB2(b) in presence of 3.2 mM ATP by prA/odT assay. Set-up: species or system Human immunodeficiency virus 1.
A short description of experiment [9]: Inhibition of HIV1 reverse transcriptase wild type HXB2(a) in presence of 5'-A12-(GACT)5-3' by heteropolymeric DNA polymerase assay. More on the design: species or system Human immunodeficiency virus 1. The method, boiled down: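 Heteropolymeric DNA assay with 5 mM ATP and dNTPs (BrdUTP replacing TTP) at 1.0 μM, using an alternative template repeat, 5′-A12-(GACT)5-3′. Run at 33°C for 180 min, followed by NaOH dehybridization and anti-BrdU-AP detection at 405 nm. IC50 reported in μM as the mean of at least two runs in duplicate.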

The nature of experiment [10]: Inhibition of HIV1 reverse transcriptase wild type HXB2(b) by heteropolymeric DNA polymerase assay. More on the design: species or system Human immunodeficiency virus 1. The method, boiled down:
(§3)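 Heteropolymeric assay without ATP: plate-bound 18-mer DNA primer (~110 nM) with 50-mer 5′-A12-(GTCA)5 template (190 nM). dATP, dGTP, dCTP and BrdUTP at 1.0 μM each, in HEPES 50 mM pH 7.3, MgCl2 10 mM. RT 30–100 pM, 33°C for 180 min, then NaOH dehybridization and anti-BrdU-AP tracer read at 405 nm. IC50 from seven triphosphate concentrations; two to four runs in duplicate.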

The nature of experiment [11]: Inhibition of HIV1 HXB2 reverse transcriptase 41L/67N/70R/215Y/219Q mutant by heteropolymeric DNA polymerase assay.
Experiment [12] in a line: Inhibition of HIV1 reverse transcriptase 41L/69S-SG/184V/210W/215Y mutant by heteropolymeric DNA polymerase assay. Set-up: species or system Human immunodeficiency virus 1. The method, boiled down:
as §2

The nature of experiment [13]: Inhibition of HIV1 reverse transcriptase wild type HXB2(a) in presence of 20 uM dNTP by heteropolymeric DNA polymerase assay. More on the design: species or system Human immunodeficiency virus 1. In a few lines: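 Heteropolymeric DNA assay containing 5 mM ATP on the 5′-A12-(GTCA)5 template, with each dNTP (BrdUTP in place of TTP) at 1 μM or, in the modified version, 20 μM. Mean IC50 from at least two runs in duplicate.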

The nature of experiment [14]: Inhibition of HIV1 reverse transcriptase 41L/67N/70R/215Y/219Q mutant in presence of 3.2 mM ATP by prA/odT assay. Set-up: species or system Human immunodeficiency virus 1. The method, boiled down: as §1
The nature of experiment [15]: Inhibition of HIV1 reverse transcriptase 41L/67N/70R/184V/210W/215Y mutant by heteropolymeric DNA polymerase assay. Set-up: species or system Human immunodeficiency virus 1. The method, boiled down: as §2
Experiment [16] in a line: Inhibition of HIV1 reverse transcriptase 41L/67N/70R/210W/215Y mutant in presence of 5 mM ATP by heteropolymeric DNA polymerase assay. Set-up: species or system Human immunodeficiency virus 1. In a few lines: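 Heteropolymeric DNA polymerase assay with ATP added at 5 mM. Purified HIV-1 RT at 30–100 pM acts on a plate-bound DNA primer with a 5′-A12-(GTCA)5-3′ template. dATP, dGTP, dCTP and BrdUTP at 1.0 μM each. Incubation 180 min at 33°C. IC50 from seven inhibitor concentrations, at least two experiments in duplicate.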

Experiment [17] can be described thus: Inhibition of HIV1 reverse transcriptase wild type HXB2(a) by heteropolymeric DNA polymerase assay. More on the design: species or system Human immunodeficiency virus 1. In a few lines:
as §3

A short description of experiment [18]: Inhibition of HIV1 reverse transcriptase 41L/67N/70R/210W/215Y mutant by heteropolymeric DNA polymerase assay. More on the design: species or system Human immunodeficiency virus 1. The method, boiled down:
as §2

Regarding `Cc1cn([C@H]2CO[C@@H](COP(=O)(O)OP(=O)(O)OP(=O)(O)O)O2)c(=O)[nH]c1=O`, the IC50 in experiment [1] was 780 nM; in experiment [3], 400 nM; in [4] it was 460 nM; in experiment [5], 1400 nM; in [6], 500 nM; in experiment [9], 310 nM. Besides, the IC50 turned out to be 120 nM in experiment [10]; 130 nM in experiment [11]; 220 nM in experiment [12]; 2000 nM in experiment [13]; 160 nM in experiment [15]; 500 nM in [16]. In addition, the inhibition constant (Ki) is 13 nM in [2], 2.8 nM in experiment [7], 1.8 nM in experiment [8] and 11 nM in experiment [14].

With `Cc1cn([C@H]2C[C@H](N=[N+]=[N-])[C@@H](COP(=O)(O)OP(=O)(O)OP(=O)(O)O)O2)c(=O)[nH]c1=O` [ZIDOVUDINE TRIPHOSPHATE], the Ki was found to be 130 nM in [2], 5.4 nM in experiment [7], 4 nM in experiment [8] and 95 nM in experiment [14]. The half-maximal inhibitory concentration (IC50) came out at 180 nM in experiment [17]; 1200 nM in experiment [5]; 140 nM in experiment [18]; 200 nM in [10]; 190 nM in [11]; 210 nM in experiment [12].

With `C[C@H](Cn1cnc2c(N)ncnc21)OCP(=O)(O)OP(=O)(O)OP(=O)(O)O`, the IC50 in [1] stood at 17000 nM; in experiment [17], 1600 nM; in experiment [3] it was 8600 nM; in [4] it was 12000 nM; in [18], 1400 nM; in experiment [6] it was 13000 nM. The concentration for half-maximal inhibition (IC50) in experiment [9] was found to be 2800 nM; in [13], 19000 nM; in experiment [15] it was 1400 nM; in [16], 13000 nM.

By IC50 is commonly meant the concentration at which inhibition is half-maximal. Usually Ki stands for a measure of affinity in units of concentration, obtained from inhibition or displacement.
